Active and inactive are the calls of the source. The rule behind the calls is not given here.
Experiments:
[1] = test system: MCF7; experiment: Cell cycle arrest in human MCF7 cells assessed as accumulation at S phase at 100 uM after 18 hrs by propidium iodide staining-based FACS flow cytometric analysis (reference value: 12.6%); type: functional
[2] = test system: MCF7; experiment: Cell cycle arrest in human MCF7 cells assessed as accumulation at G1 phase at 100 uM after 18 hrs by propidium iodide staining-based FACS flow cytometric analysis (reference value: 67.6%); type: functional
[3] = test system: MCF7; experiment: Effect on alpha-tubulin acetylation in human MCF7 cells at 50 uM after 6 to 18 hrs by Western blotting analysis; type: functional, cell-based
Procedure, shortened: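 MCF-7 cells seeded 24 h ahead, treated for 6 or 18 h, then lysed in M-PER. Lysates run on SDS-PAGE, transferred to nitrocellulose and probed with mouse monoclonal anti-acetylated α-tubulin and anti-total α-tubulin. Detection with peroxidase anti-mouse secondary and ECL Plus.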

[4] = target: T1, NAD-dependent protein deacetylase sirtuin-1 (Homo sapiens) (UniProt Q96EB6); experiment: Inhibition of SIRT1 in etoposide-induced human MCF7 cells assessed as increase in p53 acetylation at Lys382 at 50 uM after 5 hrs by Western blotting analysis; type: cell-based
T1 sequence (whole entry): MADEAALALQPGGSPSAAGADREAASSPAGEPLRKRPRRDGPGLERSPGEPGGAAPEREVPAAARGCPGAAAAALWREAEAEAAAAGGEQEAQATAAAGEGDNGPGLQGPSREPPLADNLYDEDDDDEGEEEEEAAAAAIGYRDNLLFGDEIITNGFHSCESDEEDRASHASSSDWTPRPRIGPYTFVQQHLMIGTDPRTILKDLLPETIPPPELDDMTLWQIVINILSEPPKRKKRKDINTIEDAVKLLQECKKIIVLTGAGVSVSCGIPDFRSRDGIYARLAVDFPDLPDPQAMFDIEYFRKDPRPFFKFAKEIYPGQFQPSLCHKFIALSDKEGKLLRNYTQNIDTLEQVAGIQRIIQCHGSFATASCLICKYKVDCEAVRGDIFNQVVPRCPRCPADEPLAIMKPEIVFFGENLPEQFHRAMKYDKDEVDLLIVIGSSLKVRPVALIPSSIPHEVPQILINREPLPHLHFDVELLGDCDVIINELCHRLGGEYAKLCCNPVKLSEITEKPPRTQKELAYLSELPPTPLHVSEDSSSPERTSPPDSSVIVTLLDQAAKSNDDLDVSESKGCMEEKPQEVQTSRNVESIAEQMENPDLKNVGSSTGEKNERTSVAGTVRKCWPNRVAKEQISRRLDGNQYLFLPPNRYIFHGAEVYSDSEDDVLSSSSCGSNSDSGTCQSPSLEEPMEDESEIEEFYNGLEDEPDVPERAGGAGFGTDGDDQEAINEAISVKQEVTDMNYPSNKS
Procedure, shortened: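 MCF-7 cells seeded 24 h ahead, then given 50 μM compound and 100 μM etoposide together for 5 h before harvest. Acetylated p53 detected by Western blot; run once per compound.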

[5] = test system: A549; experiment: Growth inhibition of human A549 cells at >= 50 uM after 48 hrs by sulforhodamine B assay; type: functional, cell-based
[6] = target: T1, NAD-dependent protein deacetylase sirtuin-1 (Homo sapiens); experiment: Inhibition of SIRT1 in etoposide-induced human SH-SY5Y cells assessed as increase in p53 acetylation at Lys382 at 20 uM after 5 hrs by Western blotting analysis; type: cell-based
Procedure, shortened: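 ARPE-19 or SH-SY5Y cells seeded 24 h ahead, then given 20 μM compound and 100 μM etoposide together for 5 h before harvest. Acetylated p53 detected by Western blot. Mean ± SEM of 2 independent experiments.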

[7] = target: T2, NAD-dependent protein deacetylase sirtuin-1 (Homo sapiens, UniProt Q96EB6); experiment: Inhibition of human recombinant GST-tagged SIRT1 using KI177 as substrate preincubated for 5 mins followed by enzyme addition measured after 1 hr by fluorescence assay
T2 sequence (Q96EB6 whole entry): T1 sequence (whole entry)
Procedure, shortened: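 Fluor de Lys deacetylation assay. […] Mix preincubated 5 min at room temperature, started with enzyme, run 1 h at 37°C. Developer with 2 mM nicotinamide then added for 45 min at 37°C before fluorescence reading.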

[8] = target: T1, NAD-dependent protein deacetylase sirtuin-1 (Homo sapiens); details: at 50 µM

## COc1ccc(C(=O)CNC(=O)[C@H](CCCCNC(C)=S)NC(=O)OCc2ccccc2)cc1
[1]
  Activity: 5.8%
[2]
  Activity: 80.5%
[3]
  Activity: inactive
[4]
  inhibition: Active
[5]
  growth inhibition (GI): Active
[6]
  inhibition: Active
[7]
  IC50: 0.89 µM
[8]
  inhibition: 97%

Reference: ChEMBL document CHEMBL2417552, “Screen of pseudopeptidic inhibitors of human sirtuins 1-3: two lead compounds with antiproliferative effects in cancer cells” (J Med Chem, 2013)
